FLuc inh counter: Photinus pyralis luciferase inhibition counter-screen. 1.5% of 200,000 active. ATPLite firefly luciferase biochemical luminescence, 10 min. AID 1006. inhibition, % at 10 µM. P08659;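 active means inhibition above about 50% when tested at 10 µM, limit read from the data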
Target sequence (P08659 whole entry, looked up): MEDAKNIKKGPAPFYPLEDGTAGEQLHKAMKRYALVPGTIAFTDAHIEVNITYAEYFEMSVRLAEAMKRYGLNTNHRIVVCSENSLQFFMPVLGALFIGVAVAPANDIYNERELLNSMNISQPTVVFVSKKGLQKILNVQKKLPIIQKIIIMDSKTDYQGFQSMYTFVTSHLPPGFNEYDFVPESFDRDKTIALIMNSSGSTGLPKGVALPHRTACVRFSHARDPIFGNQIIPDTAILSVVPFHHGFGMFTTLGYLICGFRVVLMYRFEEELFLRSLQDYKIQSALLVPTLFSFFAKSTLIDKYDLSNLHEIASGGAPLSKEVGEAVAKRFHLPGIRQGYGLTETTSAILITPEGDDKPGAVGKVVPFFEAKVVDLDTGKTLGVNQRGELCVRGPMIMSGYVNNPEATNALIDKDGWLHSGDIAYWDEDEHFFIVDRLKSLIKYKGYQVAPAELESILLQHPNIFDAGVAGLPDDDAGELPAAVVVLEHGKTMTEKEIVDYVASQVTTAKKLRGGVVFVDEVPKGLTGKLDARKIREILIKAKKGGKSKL
PPC-1+TRAIL kill: kills PPC-1 cancer cells in the presence of TRAIL; PPC-1 cells + TRAIL, ATPLite viability luminescence; cell killing (% activity), % at 4 µM or 5 µM; 0.41% of 220,000 active; AID 1443;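 active means cell killing above 50% in the first pass at 4 µM, then a duplicate retest at 5 µM averaging 50% or more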;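 further: plate controls were cells with TRAIL plus DMSO for no effect and medium-only wells lacking cells for full effect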
HSP90 inh: blocks HSP90-mediated luciferase refolding in reticulocyte lysate; Rabbit reticulocyte lysate, luciferase refolding luminescence, 3 h; inhibition, % at 5.6 µM; 0.91% of 290,000 active;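 active means inhibition above the screen-wide mean plus 3 SD, computed separately per campaign, cut at about 16% in these data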;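 further: 0% = DMSO wells and 100% = 60 µM geldanamycin wells; inhibitors lower the luminescence because luciferase stays unfolded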
TRAIL sens C8: caspase-8 TRAIL sensitization; NB7+C8 cells + TRAIL, ATPlite viability luminescence; inhibition (viability loss, TRAIL sensitization), % at 10 µM; 1% of 360,000 active; AID 624354;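 active means compounds causing at least 50% loss of cell viability in the single-dose screen, relative to plate controls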
FLuc stim CS: firefly luciferase counter-screen for stimulation assays. activation factor at 10 µM. P08659. 200,000 tested, under 10 active. AID 1027. ATPlite luciferase biochemical, luminescence, 10 min; 0 = ATP-free wells, 1 = DMSO control;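 active means luciferase activation factor, scaled between plate controls, of at least 2 with compound at 10 µM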
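System: Luciferase/luciferin detection reagent, cell-free biochemical luciferase assay | Medium: PBS buffer for ATP | Dosing: Test compounds dosed from 2 mM stocks in 100% DMSO | Timing: 10 min at ambient temperature | Signal: Luminescence measurement of luciferase light output | Evaluation: Luciferase activation, seen as luminescence increase over controls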
HSP90 inh confirm: HSP90 inhibition, confirmation assay | shares compounds with HSP90 inh | rabbit reticulocyte lysate, luciferase refolding luminescence, 3 h | inhibition, % at 5.9 µM | 64% of 2,300 active | AID 1846; in the data active means inhibition above about 18%;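 further: 0% = vehicle wells and 100% = reference inhibitor wells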
FLuc counter: counter-screen for HSP90 inhibitors: inhibitors of firefly luciferase | shares compounds with HSP90 inh | purified native firefly luciferase, luminescence | inhibition, % at 5.9 µM | 48% of 2,300 active | AID 1847;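 active means inhibition above the mean inhibition of all tested sample wells plus 3 SD, cut at about 10% in these data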;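 further: 0% = DMSO with luciferase and 100% = wells lacking luciferase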
The depositor's hits bear a star; / = no result shown. Sampled rows, rich in hits. Any-hit rate of the full collection: about 2%.

SMILES	FLuc inh counter	PPC-1+TRAIL kill	HSP90 inh	TRAIL sens C8	FLuc stim CS	HSP90 inh confirm	FLuc counter
O=C(O)c1ccc(C=C(c2nc3ccccc3s2)c2nc3ccccc3s2)cc1	3.6	21.0	-1.1	9.9	1	/	/
Cc1ccc(NC(=S)c2nc3ccccc3s2)cc1	65.8*	26.2	23.1*	43.9*	0.3	42.1*	26.2*
COc1ccc(C(=O)Nc2nnc(SCC(=O)NCc3ccco3)s2)c(OC)c1	/	/	42.6*	58.8*	/	62.0*	60.3*
Cc1nc(N)sc1-c1csc(Nc2ccc(S(N)(=O)=O)cc2)n1	/	/	59.7*	0.5	/	-6.5	-9.4
O=C(CN1CCN(c2ccccn2)CC1)Nc1ccc(F)c(F)c1	/	/	-1.5	-18.9	/	/	/
Cc1cn(CC(=O)c2ccccc2)c2ccccc12	/	/	-5.4	-13.7	/	/	/
O=C(c1cc(-c2ccc(Cl)cc2Cl)on1)N1CCCCCC1	/	/	18.8*	14.9	/	34.0*	18.4*
Cc1ccc(-c2onc3ccc(C(=O)O)cc23)cc1	/	/	71.8*	-1.1	/	61.4*	57.2*
COC(=O)C1CCN(c2ccc(Cl)nn2)CC1	-4.6	8.4	5.7	-11.4	1	/	/
CCOC(=O)c1c2c3c(cccc3n(C)c1=O)C(=O)c1ccccc1-2	/	/	44.3*	-14.6	/	1.7	-3.5
CN1CCN(c2ccccc2NC(=O)Cc2cn(C)c3ccccc23)CC1	-7.5	13.8	-1.2	35.6	1.1	/	/
CCOC(=O)c1c(-c2ccc(C)o2)csc1NC(=S)NC(=O)c1ccccc1Br	-1.1	1.4	21.3*	0.6	1	5.5	-5.7
CC(C)CCNC(=O)C1CCC(CNc2c(N3CCCC3)c(=O)c2=O)CC1 (stereo unspecified)	/	20.9	-1.5	-12.4	/	/	/
COc1cc2cc(C(=O)Nc3ccc4c(c3)OCCO4)[nH]c2cc1OC	/	/	35.7*	-1.2	/	62.5*	58.2*
COC(=O)[C@@H](c1ccccc1)N(C)S(=O)(=O)c1cccc(S(=O)(=O)N(C)[C@@H](C(=O)OC)c2ccccc2)c1	/	/	22.1*	12.6	/	12.3	-7.7
CC(=O)Nc1ccc(S(=O)(=O)NCCC(=O)NC(C)c2cccs2)cc1 (stereo unspecified)	/	/	/	-13.6	/	/	/
CCCCNc1nc(N)nc(-c2cc(Cl)ccc2O)n1	21.4	11.6	-2.1	28.6	0.8	/	/
N#Cc1cc[n+](CC(=O)c2ccc(NC(=O)c3ccccc3)cc2)cc1	/	-7.9	21.5*	16.5	/	-1.4	-8.9
COc1ccccc1C(C)NC(=O)c1ccc(NC(=O)CC2SC(N3CCCC3)=NC2=O)cc1 (stereo unspecified)	/	/	/	-3.1	/	/	/
O=c1cnc2ccccc2n1Cc1ccccc1	/	/	/	4.3	/	/	/
COc1ccccc1N(/N=C1\Sc2ccccc2C1=O)C(C)=O	/	48.4	70.7*	49.2	/	75.9*	34.3*
N#CC1=C(N)Oc2n[nH]c(-c3ccncc3)c2C1c1ccsc1 (stereo unspecified)	-6.9	19.0	17.0*	-5.3	1.1	-0.7	-7.4
CC(=O)Nc1ccc2nc(-c3ccncc3)[nH]c2c1	5.6	20.8	3.4	13.2	0.9	/	/
CCC(=NCc1ccccc1)c1c(C(F)(F)F)[nH]n(-c2nc3ccccc3s2)c1=O	8.5	21.4	-0.1	4.8	0.9	/	/
Cc1cccc(OCC(=O)O/N=C(\N)c2ccccn2)c1	5.5	8.1	0.5	1.1	0.9	/	/
SMILES	FLuc inh counter	PPC-1+TRAIL kill	HSP90 inh	TRAIL sens C8	FLuc stim CS	HSP90 inh confirm	FLuc counter
CC(=O)c1cccc(NC(=O)Nc2ccccc2)c1	/	/	2.5	4.1	/	/	/
Cc1ccc(N2C(=O)CC(N3CCN/C3=C3\CC/C(=C\c4ccccc4)C3=O)C2=O)cc1 (stereo unspecified)	-2.7	15.6	17.6*	-4.4	1	5.7	-4.8
Cc1cc(C(=O)N/N=C2\CC(=O)CC(C)(C)C2)c(C)n1-c1ccccc1	-0.6	11.8	2.1	-0.1	1	/	/
O=C(OCc1ccccn1)c1ccc(COc2ccc3ccccc3c2)o1	/	8.4	44.5*	-1.5	/	63.2*	-11.4
O=C(CNC(=O)c1cccc(Cl)c1)N/N=C/C=C/c1ccccc1	0.9	10.8	-0.8	-12.6	1	/	/
O=C1NC(=O)C(=C2CCOC2=O)N1	/	/	/	-6.9	/	/	/
CCOC(=O)N1N=C(c2ccc(C)cc2)CC1(O)C(F)(F)F (stereo unspecified)	54.0*	27.7	19.9*	18.3	0.5	48.0*	43.4*
COC(=O)c1ccc(NC(=O)c2ccc3nsnc3c2)cc1	/	/	68.5*	3.0	/	-14.6	-27.3
CCOc1ccc(C(=O)Nc2ccc3[nH]ncc3c2)cc1	/	/	18.3*	71.5*	/	40.4*	10.6*
CCC(=O)Nc1ccc2c(c1)OCCO2	-2.9	5.1	2.0	-2.0	1	/	/
Cc1ccc(S(=O)(=O)Nc2ncnc3ccccc23)cc1	/	/	1.0	-17.6	/	/	/
CC(C)(C)c1ccc(NC(=O)c2ccsc2)cc1	/	37.1	23.5*	69.3*	/	39.3*	27.0*
CCOc1ccc(CCNC(=O)CCc2nnc3ccc(N4CCCCC4)nn23)cc1OCC	/	/	0.8	1.4	/	/	/
O=C(N/N=C/C(Br)=C/c1ccccc1)c1n[nH]c2c1CCC2	47.0	10.8	-2.1	-5.6	0.5	/	/
CCC(=O)Nc1ccccc1C(=O)OCC(=O)c1ccccc1	7.8	13.2	51.7*	2.3	0.9	66.1*	-30.5
CCN(CC)CCCNC(=O)C1c2ccccc2C(=O)N(CCOC)C1c1ccc(F)cc1 (stereo unspecified)	-4.7	-6.9	1.8	-3.4	1	/	/
COc1ccc(NC(=O)OC(CN2CCCCC2)C(F)(F)F)cc1 (stereo unspecified)	-4.2	42.9	18.1*	6.8	1	-3.6	-10.0
S=C(Nc1ccc(Cl)cc1)c1nc2ccccc2s1	2.2	25.5	-2.3	30.1	1	/	/
C=CCOc1c(Br)cc(/C=N/Nc2ccc(C(=O)O)cc2)cc1OCC	-2.0	12.5	20.2*	-1.3	1	23.8*	10.3*
COc1cccc(NC(=O)c2ccc3c(c2)OCCO3)c1	/	/	45.4*	86.7*	/	55.2*	40.2*
CN(C)CCCn1c(N)c(C#N)c2nc3ccccc3nc21	/	12.2	46.8*	-21.1	/	-7.5	-10.1
CC[n+]1ccc(/C=C2\Sc3ccccc3N2CCCS(=O)(=O)[O-])c2ccccc21	-6.7	13.7	1.1	9.9	1.1	/	/
O=C(/C=C/c1cccc([N+](=O)[O-])c1)Nc1cc(C(=O)O)cc(C(=O)O)c1	2.0	20.8	1.4	1.9	1	/	/
CC(C)c1ccc(OCc2ccc(C(=O)O)o2)cc1	/	19.5	93.8*	-4.3	/	94.1*	80.2*
N#CCCN(C(=O)COC(=O)c1ccc(Cl)nc1)c1ccc2c(c1)OCCO2	/	/	/	-2.3	/	/	/
O=C(/C=C/c1c(F)cccc1Cl)c1ccc(O)cc1	/	12.7	23.6*	21.0	/	6.2	-27.9
O=C(O)c1cccc(N/N=C/c2cccc3ccccc23)c1	/	/	63.4*	21.4	/	87.0*	89.5*

Compound activity from PubChem.
